Data published in ChEMBL document CHEMBL1811814, “Synthesis and evaluation of indole, pyrazole, chromone and pyrimidine based conjugates for tumor growth inhibitory activities--development of highly efficacious cytotoxic agents” (Eur J Med Chem, 2010).

Key:
Assay type in all cases: functional
KM12 = experiment: Growth inhibition of human KM12 cells; details: for CC50: read-out: LC50 (the source's name)
SF-539 = experiment: Growth inhibition of human SF539 cells; details: for CC50: read-out: LC50 (the source's name)
MDA-MB-231 = experiment: Growth inhibition of human MDA-MB-231 cells; details: for CC50: read-out: LC50 (the source's name)
BT-549 = experiment: Growth inhibition of human BT549 cells; details: for CC50: read-out: LC50 (the source's name)
T47D = experiment: Growth inhibition of human T47D cells; details: for CC50: read-out: LC50 (the source's name)
A549 = experiment: Growth inhibition of human A549 cells assessed tumor cell growth at 10^-5 M; design: scale not given: the % may be the effect or the level left
Method in brief: (§1)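 NCI 60-human-tumor-cell-line panel screen. Each compound was tested at a single concentration of 10^-5 M, and percent growth of tumor cells was recorded for each cell line. Growth inhibition was expressed from these percent-growth values.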

HOP-92 = experiment: Growth inhibition of human HOP92 cells assessed tumor cell growth at 10^-5 M; design: scale not given: the % may be the effect or the level left; method in brief: as §1
MDA-MB-435 = experiment: Growth inhibition of human MDA-MB-435 cells assessed tumor cell growth at 10^-5 M; design: scale not given: the % may be the effect or the level left; method in brief: as §1
ACHN = experiment: Growth inhibition of human ACHN cells assessed tumor cell growth at 10^-5 M; design: scale not given: the % may be the effect or the level left; method in brief: as §1
[1] = Growth inhibition of human Hs 578T cells assessed tumor cell growth at 10^-5 M; design: scale not given: the % may be the effect or the level left; method in brief: as §1
COLO 205 = experiment: Growth inhibition of human COLO205 cells
SK-MEL-28 = experiment: Growth inhibition of human SK-MEL-28 cells; details: for CC50: read-out: LC50 (the source's name)
MCF7 = experiment: Growth inhibition of human MCF7 cells; details: for CC50: read-out: LC50 (the source's name)

For `O=C1/C(=C\c2ccccn2)c2ccccc2N1c1c(Cl)cccc1Cl`, the GI50 (KM12) was 1.8 µM, the CC50 (KM12) was 6.3 µM and the GI50 (SF-539) was 2.4 µM. The CC50 (SF-539) was > 100 µM, the GI50 (MDA-MB-231) was 2 µM and the CC50 (MDA-MB-231) was 29.5 µM. For the same molecule, the GI50 (BT-549) was 2.4 µM, the CC50 (BT-549) was 23.4 µM and the GI50 (T47D) was 2.3 µM. For the same molecule, the CC50 (T47D) was > 100 µM, the Activity (A549) was 50.33% and the Activity (HOP-92) was -7.93%. For the same molecule, the Activity (MDA-MB-435) was -5.05%, the Activity (ACHN) was 19.58% and the Activity [1] was 22.94%. The GI50 (COLO 205) was 2.3 µM and the LC50 (COLO 205) was > 100 µM.

`CC1=NN(c2cccc(Cl)c2)C(=O)/C1=C\C=C\c1ccccc1` gave a GI50 (KM12) of 1.6 µM, a CC50 (KM12) of 5.8 µM and a GI50 (SF-539) of 2.5 µM. The CC50 (SF-539) was > 100 µM, the GI50 (SK-MEL-28) was 2 µM and the CC50 (SK-MEL-28) was 8.9 µM. The GI50 (MCF7) was 1.1 µM, the CC50 (MCF7) was > 100 µM and the GI50 (MDA-MB-231) was 2.2 µM. For the same molecule, the CC50 (MDA-MB-231) was > 100 µM, the GI50 (BT-549) was 1.6 µM and the CC50 (BT-549) was 6.1 µM. The GI50 (T47D) was 2.2 µM, the CC50 (T47D) was > 100 µM and the Activity (A549) was 94.48%. It also gave an Activity (HOP-92) of 101.34%, an Activity (MDA-MB-435) of 13.63% and an Activity (ACHN) of -51.29%. The Activity [1] was 132.74%, the GI50 (COLO 205) was 2.3 µM and the LC50 (COLO 205) was > 100 µM.

For `O=C1/C(=C\c2coc3ccccc3c2=O)c2ccccc2N1c1c(Cl)cccc1Cl`, the GI50 (KM12) was 3 µM, the CC50 (KM12) was > 100 µM and the GI50 (SF-539) was 3 µM. The CC50 (SF-539) was > 100 µM, the GI50 (SK-MEL-28) was 3.8 µM and the CC50 (SK-MEL-28) was > 100 µM. The GI50 (MCF7) was 3.2 µM, the CC50 (MCF7) was > 100 µM and the GI50 (MDA-MB-231) was 3.8 µM. The CC50 (MDA-MB-231) was > 100 µM, the GI50 (BT-549) was 2.8 µM and the CC50 (BT-549) was > 100 µM. For the same molecule, the GI50 (T47D) was 3 µM, the CC50 (T47D) was > 100 µM and the Activity (A549) was 26.65%. It also gave an Activity (HOP-92) of 32.08%, an Activity (MDA-MB-435) of 14.46% and an Activity (ACHN) of 54.64%. The Activity [1] was 27.37% and the GI50 (COLO 205) was 3.8 µM.

In the case of `CC1=NN(c2cccc(Cl)c2)C(=O)/C1=C\c1c(O)ccc2ccccc12`, the GI50 (KM12) is reported as > 100 µM, the CC50 (KM12) is reported as > 100 µM and the GI50 (SF-539) is reported as 0.01 µM. For the same molecule, the CC50 (SF-539) was > 100 µM, the GI50 (MDA-MB-231) was 36.3 µM and the CC50 (MDA-MB-231) was > 100 µM. For the same molecule, the GI50 (BT-549) was 27.5 µM, the CC50 (BT-549) was > 100 µM and the GI50 (T47D) was > 100 µM. For the same molecule, the CC50 (T47D) was > 100 µM, the Activity (A549) was 60.45% and the Activity (HOP-92) was -2.07%. The Activity (MDA-MB-435) was 20.68%, the Activity (ACHN) was -36.07% and the Activity [1] was 82.15%. For the same molecule, the GI50 (COLO 205) was > 100 µM and the LC50 (COLO 205) was > 100 µM.

Work on `O=C1Nc2ccccc2/C1=C/c1cn(C(=O)c2c(Cl)cccc2Cl)c2ccccc12` yielded a GI50 (KM12) of 1.8 µM, a CC50 (KM12) of 8.9 µM and a GI50 (SF-539) of 5 µM. The CC50 (SF-539) was 66.1 µM, the GI50 (MDA-MB-231) was 3.1 µM and the CC50 (MDA-MB-231) was > 100 µM. It also gave a GI50 (BT-549) of 2.4 µM, a CC50 (BT-549) of 37.1 µM and a GI50 (T47D) of 4.1 µM. The CC50 (T47D) was > 100 µM, the Activity (A549) was 36.7% and the Activity (HOP-92) was 49%. It also gave an Activity (MDA-MB-435) of 85.6%, an Activity (ACHN) of 43.6% and an Activity [1] of 64.6%. For the same molecule, the GI50 (COLO 205) was 7.6 µM and the LC50 (COLO 205) was 54.9 µM.
